Published values gathered from unrelated publications.
Target: Protein-tyrosine kinase 2-beta (PTK2B, Homo sapiens, UniProt Q14289)

SMILES | assay | conditions | quantity | value
CNC(=O)c1cc(Oc2ccc(NC(=O)Nc3ccc(Cl)c(C(F)(F)F)c3)cc2)ccn1 | enzyme activity, inhibitor | 0.3 µM | inhibition | -3%
COc1cc2ncnc(Nc3ccc(Oc4ccccc4)cc3C)c2cc1OC | enzyme activity, inhibitor | 1 µM | inhibition | 3%
CCN(CC)CCNC(=O)c1c(C)[nH]c(/C=C2\C(=O)Nc3ccc(F)cc32)c1C | enzyme activity, inhibitor | 0.1 µM | remaining activity | 86%
Cc1ccc(C(=O)Nc2ccc(CN3CCN(C)CC3)c(C(F)(F)F)c2)cc1C#Cc1cnc2cccnn12 | enzyme activity, inhibitor | 23.5 nM | remaining activity | 45%
Nc1ncnc2occ(-c3ccc(NC(=O)Nc4cc(C(F)(F)F)ccc4F)cc3)c12 | cell-free assay, inhibitor | 20 µM | remaining signal | 2.8%
C[C@H](c1ccc(F)cc1)N(Cc1cccc(C(=O)O)c1)C(=O)c1cnc2ccccc2c1 | cell-free assay, competition with immobilised ligand | 1 µM | remaining binding | 100%
O=C(Nc1cnn(-c2csc(C(=O)NC3COC3)c2)c1)Nc1c(F)cccc1Cl | enzyme activity, inhibitor | 5 µM | remaining activity | 91%
CC(C)(C)c1nc2c(s1)c1nc(N)ncc1c1ccc(NS(=O)(=O)c3c(F)cccc3F)c(F)c12 | enzyme activity, inhibitor, radiometric | 1 µM | remaining activity | 91%
CO[C@@H](C)c1c(Nc2ccc([C@H](N(C)C(=O)C3CCS(=O)(=O)CC3)C(F)(F)F)cc2)cnc2cc(Cl)nn12 | cell-free assay, competition with immobilised ligand | 1 µM | remaining binding | 83%
COc1cc2ncnc(Nc3ccc(F)c(Cl)c3)c2cc1OCCCN1CCOCC1 | cell-free assay | 0.5 µM | remaining signal | 98.9%
Cc1[nH]c(/C=C2\C(=O)Nc3ccc(F)cc32)c(C)c1C(=O)N[C@H]1CCN(C(=O)N(C)C)C1 | enzyme activity, inhibitor | 1 µM | remaining activity | 75%
Cc1ccc(C(=O)NCc2ccsc2)cc1C#Cc1cn(C(C)C)c2ncnc(N)c12 | enzyme activity, inhibitor | 1 µM | activity vs control | 57%
CCS(=O)(=O)c1cc2cc(C[C@](O)(CC(C)(C)c3ccc(F)cc3C(N)=O)C(F)(F)F)[nH]c2cn1 | cell-free assay, competition with immobilised ligand | 1 µM | remaining binding | 100%
CN1CC(Oc2cnc(C#N)cc2-c2ccn3nc(NC(=O)C4CC4)cc3c2)C1 | enzyme activity, inhibitor | 1 µM | inhibition | 6%
CCN(CC)c1ccc(C2=NNC(=O)CC2C)cc1[N+](=O)[O-] (stereo not shown) | enzyme activity, inhibitor | 10 µM | remaining activity | 97%
CCc1ccccc1C(=O)Nc1n[nH]c2c(C)c(F)c(C3C(C#N)=C(C)N(C)C(C)=C3C#N)cc12 | cell-free assay, competition with immobilised ligand | 1 µM | remaining binding | 92%
COc1cc2nccc(Oc3ccc(NC(=O)c4c5n(n(-c6ccc(F)cc6)c4=O)CCCC5)cc3)c2cc1OC | enzyme activity, inhibitor | 0.1 µM | inhibition | 0%
Cc1ccc(Nc2nccc(N(C)c3ccc4c(C)n(C)nc4c3)n2)cc1S(N)(=O)=O | enzyme activity, inhibitor | 0.3 µM | inhibition | 6%
Oc1cccc(-c2nc(N3CCOCC3)c3oc4ncccc4c3n2)c1 | cell-free assay | 0.5 µM | remaining signal | 103%
Cc1noc([C@H]2C[C@@H](c3ccc(C(F)(F)F)cc3)CN(C(=O)N3CCS(=O)(=O)C3)C2)n1 | cell-free assay, competition with immobilised ligand | 1 µM | remaining binding | 100%
c1nc2c(Nc3ccc4c(c3)OCCO4)nc(Nc3ccc4c(c3)OCCO4)nc2[nH]1 | enzyme activity, inhibitor | 10 µM | activity vs control | 2.3%
Cc1nc(Cc2cccc(C(F)(F)F)c2)sc1-c1ccc(C(N)=O)nc1 | cell-free assay, competition with immobilised ligand | 1 µM | remaining binding | 100%
CCN(CC)CCNC(=O)c1c(C)[nH]c(/C=C2\C(=O)Nc3ccc(F)cc32)c1C | enzyme activity, inhibitor | 0.3 µM | inhibition | 59%
CNC(=O)c1ccc(Nc2ncc(C(F)(F)F)c(NCc3nccnc3N(C)S(C)(=O)=O)n2)cc1 | binding, competition with immobilised ligand | 1 µM | remaining binding | 8.3%
COc1cc2c(Nc3ccc(Br)cc3F)ncnc2cc1OCC1CCN(C)CC1 | cell-free assay | 0.5 µM | remaining signal | 99.5%
CC/C(=N\NC(=O)NCc1cccc(O)c1)c1ccc(O)c(C)c1O | enzyme activity, inhibitor | 0.1 µM | inhibition | -0.1%
CCCCN(CCCC)C(=O)CN1C[C@H](c2cc(OC)c3c(c2)OCO3)[C@@H](C(=O)O)[C@@H]1CC(C)(C)CCC | cell-free assay, competition with immobilised ligand | 1 µM | remaining binding | 100%
COc1cc2c(N3CCN(C(=O)Nc4ccc(OC(C)C)cc4)CC3)ncnc2cc1OCCCN1CCCCC1 | cell-free assay | 0.5 µM | remaining signal | 99.3%
